What was measured:
[1] = tested on: Trypanosoma brucei brucei; assay: Antitrypanosomal activity against Trypanosoma brucei brucei MIT measured after 6 hrs by Alamar blue cell viability assay; assay type: functional, organism-based
In short: (§1)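 Bloodstream-form T. b. brucei MITat1.1 kept in log phase in antibiotic-free HMI-9 with 10% heat-inactivated FBS, 37 °C, 5% CO2. Seeded at 2 × 10⁵ cells/mL with 5 μM–100 pM compound or DMSO alone. Alamar Blue added at 6 h, total incubation 24 h. Absorbance read at 540 and 595 nm. Triplicate. EC50 by four-parameter variable-slope nonlinear regression.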

HaCaT [2] = assay: Growth inhibition of human HaCaT cells assessed as reduction in cell viability at above 10 uM incubated for 24 hrs by MTT assay
HaCaT [3] = assay: Growth inhibition of human HaCaT cells assessed as LDH release at 100 uM incubated for 24 hrs by MTT assay; assay type: toxicity, cell-based
In short: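 HaCaT keratinocytes in DMEM with 10% fetal calf serum, seeded at 1x10⁵ cells/mL and grown 24 h. After a PBS wash, cells were exposed 24 h to compound at final 100 μM (from 10 mM DMSO stock, diluted in medium). Medium was then assayed for LDH release at 490/680 nm. Normalised to untreated cells and to lysis buffer (maximum release) as % cytotoxicity. Triplicate wells, three independent experiments.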

[4] = tested on: Trypanosoma brucei brucei; assay: Antitrypanosomal activity against Trypanosoma brucei brucei assessed as reduction in survival; assay type: functional, organism-based; in short: as §1
[5] = Growth inhibition of human HaCaT cells incubated for 24 hrs by MTT assay; assay type: toxicity, cell-based
In short: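 HaCaT cells (mycoplasma-tested) in DMEM with 10% fetal calf serum, seeded at 1x10⁵ cells/mL for 24 h, washed with PBS and then exposed to compound for 24 h. Controls were 0.1% v/v Triton X-100 and untreated cells. MTT (0.5 mg/mL) added for 3 h, formazan dissolved in DMSO and read at 590 nm. GI50 from log(inhibitor) vs normalised response. Triplicate wells, repeated on three separate days.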

EC50 [1]	SMILES	growth inhibition (GI) (HaCaT [2])	growth inhibition (GI) (HaCaT [3])	IC50 [4]	GI50 at 24 h [5]
740 nM	O=C(N[C@@H](Cc1ccccc1)C(=O)N[C@H](/C=C/S(=O)(=O)c1ccccc1)CCCCNS(=O)(=O)c1cccc2ccccc12)OCc1ccccc1	–	–	–	–
900 nM	O=C(N[C@H](/C=C/S(=O)(=O)c1ccccc1)CCCCNS(=O)(=O)c1cccc2ccccc12)[C@H](Cc1ccccc1)NC(=O)N1CCOCC1	–	–	–	–
1120 nM	O=C(N[C@H](/C=C/S(=O)(=O)c1ccccc1)CCCCNS(=O)(=O)c1cccc2ccccc12)[C@H](Cc1ccccc1)n1cc(-c2ccccc2)nn1	–	–	–	–
990 nM	Cc1ccc(S(=O)(=O)N[C@@H](Cc2ccccc2)C(=O)N[C@H](/C=C/S(=O)(=O)c2ccccc2)CCCCNS(=O)(=O)c2cccc3ccccc23)cc1	–	–	–	–
1190 nM	CN1CCN(C(=O)N[C@@H](Cc2ccccc2)C(=O)N[C@H](/C=C/S(=O)(=O)c2ccccc2)CCCCNS(=O)(=O)c2cccc3ccccc23)CC1	Toxic	Not Determined(Insoluble)	1180 nM	28700 nM
> 5000 nM	[N-]=[N+]=N[C@@H](Cc1ccccc1)C(=O)N[C@H](/C=C/S(=O)(=O)c1ccccc1)CCCCNS(=O)(=O)c1cccc2ccccc12	–	–	–	–
3430 nM	N[C@@H](Cc1ccccc1)C(=O)N[C@H](/C=C/S(=O)(=O)c1ccccc1)CCCCNS(=O)(=O)c1cccc2ccccc12	–	–	–	–
> 5000 nM	CC(C)(C)NC(=O)N[C@@H](Cc1ccccc1)C(=O)N[C@H](/C=C/S(=O)(=O)c1ccccc1)CCCCNS(=O)(=O)c1cccc2ccccc12	–	–	–	–
710 nM	O=C(N[C@@H](Cc1ccccc1)C(=O)N[C@H](/C=C/S(=O)(=O)c1ccccc1)CCCCNS(=O)(=O)c1cccc2ccccc12)c1ccncc1	–	–	–	–
1050 nM	CCCCCCc1cn([C@@H](Cc2ccccc2)C(=O)N[C@H](/C=C/S(=O)(=O)c2ccccc2)CCCCNS(=O)(=O)c2cccc3ccccc23)nn1	–	–	–	–
640 nM	CCCCNC(=O)N[C@@H](Cc1ccccc1)C(=O)N[C@H](/C=C/S(=O)(=O)c1ccccc1)CCCCNS(=O)(=O)c1cccc2ccccc12	–	–	–	–
> 5000 nM	O=C1N[C@@H](CCCCNS(=O)(=O)c2cccc3ccccc23)[C@@H](CS(=O)(=O)c2ccccc2)N[C@H]1Cc1ccccc1	–	–	–	–
390 nM	COc1cc(Br)c(S(=O)(=O)NCCCC[C@@H](/C=C/S(=O)(=O)c2ccccc2)NC(=O)[C@H](Cc2ccccc2)NC(=S)Nc2ccc(C(F)(F)F)cc2)cc1OC	Toxic	Not Determined(Insoluble)	410 nM	–
240 nM	O=C(N[C@@H](Cc1ccccc1)C(=O)N[C@H](/C=C/S(=O)(=O)c1ccccc1)CCCCNS(=O)(=O)c1cccc2ccccc12)c1ccc(C(F)(F)F)cc1	Toxic	Not Determined(Insoluble)	242 nM	–
150 nM	O=C(Nc1ccccc1)N[C@@H](Cc1ccccc1)C(=O)N[C@H](/C=C/S(=O)(=O)c1ccccc1)CCCCNS(=O)(=O)c1cccc2ccccc12	Toxic	Not Determined(Insoluble)	144 nM	–
800 nM	O=C(Cc1ccc2c(c1)OCO2)N[C@@H](Cc1ccccc1)C(=O)N[C@H](/C=C/S(=O)(=O)c1ccccc1)CCCCNS(=O)(=O)c1cccc2ccccc12	–	–	–	–
480 nM	O=C(N[C@H](/C=C/S(=O)(=O)c1ccccc1)CCCCNS(=O)(=O)c1cccc2ccccc12)[C@H](Cc1ccccc1)NC(=S)Nc1ccccc1	–	–	–	–
220 nM	O=C(N[C@H](/C=C/S(=O)(=O)c1ccccc1)CCCCNS(=O)(=O)c1cccc2ccccc12)[C@H](Cc1ccccc1)NC(=S)Nc1ccc(C(F)(F)F)cc1	Toxic	Not Determined(Insoluble)	220 nM	–
